Reference: ChEMBL document CHEMBL4699424, “New chemical agents based on adamantane-monoterpene conjugates against orthopoxvirus infections” (RSC Med Chem, 2020)
pIC50: −log10 of the molar value.

How the values were obtained:
[1] = Selectivity index, ratio of CC50 for African green monkey Vero cells to IC50 for Vaccinia virus Copenhagen infected in African green monkey Vero cells assessed as reduction in cell survival incubated for 4 days by neutral dye based colorimetric analysis; type: toxicity; conditions: read-out: Ratio CC50/IC50
[2] = Cytotoxicity against African green monkey Vero cells assessed as […]; type: cell-based; conditions: chlorocebus sabaeus
In short: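 Uninfected Vero monolayers in DMEM with 2% serum, given 8 three-fold compound dilutions starting at 1, 10 or 100 μg ml–1. Cell viability read by neutral red uptake: dye 1.5 h, washes, lysis, OD. CC50, the concentration causing 50% cell death, calculated from OD values.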

Vaccinia virus [3] = experiment: Antiviral activity against Vaccinia virus Copenhagen infected in African green monkey Vero cells assessed as reduction in cell survival incubated for 4 days by neutral red dye based colorimetric analysis; type: functional, organism-based; conditions: Orthopoxvirus vaccinia, 96 h
Vaccinia virus [4] = experiment: Antiviral activity against Vaccinia virus; type: functional, organism-based; conditions: Orthopoxvirus vaccinia
Vaccinia virus [5] = experiment: Antiviral activity against Vaccinia virus assessed as reduction in viral reproduction at 2 ug/ml relative to control; type: functional, Orthopoxvirus vaccinia; set-up: scale not given: the % may be the effect or the level left; conditions: dose 2 µg/ml
Ectromelia virus = experiment: Antiviral activity against Ectromelia virus K-1 infected in African green monkey Vero cells assessed as reduction in cell survival incubated for 4 days by neutral red dye based colorimetric analysis; type: functional; conditions: K-1, Vero, 96 h
[6] = Selectivity index, ratio of CC50 for African green monkey Vero cells to IC50 for Cowpox virus Grishak infected in African green monkey Vero cells assessed as reduction in cell survival incubated for 4 days by neutral dye based colorimetric analysis; type: toxicity; conditions: read-out: Ratio CC50/IC50
[7] = Selectivity index, ratio of CC50 for African green monkey Vero cells to IC50 for Ectromelia virus K-1 infected in African green monkey Vero cells assessed as reduction in cell survival incubated for 4 days by neutral dye based colorimetric analysis; type: toxicity; conditions: read-out: Ratio CC50/IC50
Cowpox virus = experiment: Antiviral activity against Cowpox virus Grishak infected in African green monkey Vero cells assessed as reduction in cell survival incubated for 4 days by neutral red dye based colorimetric analysis; type: functional, organism-based; conditions: 96 h
Vaccinia virus [8] = experiment: Antiviral activity against Vaccinia virus assessed as reduction in viral reproduction at 2 ug/ml after 3 hrs relative to control; type: functional, Orthopoxvirus vaccinia; set-up: scale not given: the % may be the effect or the level left; conditions: dose 2 µg/ml

SMILES	selectivity ratio at 96 h [1]	CC50 [2] [µM]	pIC50 (Vaccinia virus [3])	further results
CC(C)CCCC(C)CCNC(=O)C1C2CC3CC(C2)CC1C3 (centres undefined)	5	13.7	5.55	
CC1CCN(CC(=O)N[C@@H]2C[C@H]3CC[C@]2(C)C3(C)C)CC1				pIC50 (Vaccinia virus [4]): 5.60
O=C(NN1C(=O)C2C3C=CC(C4CC34)C2C1=O)c1ccc(C(F)(F)F)cc1 (centres undefined)	128000	1280	8.00	
O=C(NC12CC3CC(CC(C3)C1)C2)C(c1ccccc1)c1ccccc1				Activity (Vaccinia virus [5]): 72%
CC1(C)[C@H]2CC=C(CNC(=O)C34CC5CC(CC(C5)C3)C4)[C@@H]1C2	1120	1910	5.77	pIC50 (Ectromelia virus): 5.57; selectivity ratio at 96 h [6]: 406; selectivity ratio at 96 h [7]: 707; pIC50 (Cowpox virus): 5.33
CC1(C)[C@H]2CC=C(CCNC(=O)C3C4CC5CC(C4)CC3C5)[C@@H]1C2 (some centres undefined)	85	372	5.36	pIC50 (Ectromelia virus): 5.02; selectivity ratio at 96 h [6]: 30; selectivity ratio at 96 h [7]: 39; pIC50 (Cowpox virus): 4.90
CC(C)=CCCC(C)CC(=O)NC12CC3CC(CC(C3)C1)C2 (centres undefined)	12	37	5.51	
CC1=CC[C@H](CCNC(=O)C2C3CC4CC(C3)CC2C4)C1(C)C (some centres undefined)	122	317	5.59	
CC1(C)[C@@H]2CC[C@@]1(CS(=O)(=O)NC1C3CC4CC(C3)CC1C4)C(=O)C2 (some centres undefined)	160	95.8	6.22	
CC1=CC[C@H](CCNC(=O)C23CC4CC(CC(C4)C2)C3)C1(C)C	126	317	5.60	
CC1(C)[C@H]2CC=C(C(=O)NC3C4CC5CC(C4)CC3C5)[C@@H]1C2 (some centres undefined)	325	812	5.60	pIC50 (Ectromelia virus): 5.77; selectivity ratio at 96 h [6]: 113; selectivity ratio at 96 h [7]: 477; pIC50 (Cowpox virus): 5.14
CC(C)=CCCC(C)CC(=O)NC1C2CC3CC(C2)CC1C3 (centres undefined)	22	330	4.83	
CC1(C)[C@@H]2CC[C@@]1(CS(=O)(=O)NC13CC4CC(CC(C4)C1)C3)C(=O)C2	71	164	5.64	
Nc1ccn(C[C@@H](CO)OCP(=O)(O)O)c(=O)n1 [CIDOFOVIR]	12			
CC1(C)[C@@H]2CC[C@@]1(C)[C@H](NC(=O)C13CC4CC(CC(C4)C1)C3)C2	30	317	4.97	
CC(C)=CCC[C@H](C)CCNC(=O)C12CC3CC(CC(C3)C1)C2	5	18.1	5.44	
CC(C)CCCC(C)CCNC(=O)C12CC3CC(CC(C3)C1)C2 (centres undefined)		17.3		
CC1(C)[C@H]2CC[C@](C)(C2)[C@H]1NC(=O)C12CC3CC(CC(C3)C1)C2	22	317	4.84	
CC(C)=CCC/C(C)=C\CNC(=O)C12CC3CC(CC(C3)C1)C2		12.9		
C=C(C)[C@@H]1CC=C(CNC(=O)C23CC4CC(CC(C4)C2)C3)CC1	26	319	4.91	
CC1(C)[C@H]2CC[C@]1(C)[C@H](OC(=O)CCN1CCOCC1)C2				pIC50 (Vaccinia virus [4]): 5.46
CC1(C)[C@H]2CC=C(CNC(=O)C3C4CC5CC(C4)CC3C5)[C@@H]1C2 (some centres undefined)	267	1230	5.34	pIC50 (Ectromelia virus): 4.90; selectivity ratio at 96 h [6]: 82; selectivity ratio at 96 h [7]: 97; pIC50 (Cowpox virus): 4.82
CC(C)=CCC/C(C)=C/CNC(=O)C12CC3CC(CC(C3)C1)C2	3	18.9	5.23	
CC1(C)[C@H]2CC=C(C(=O)NC34CC5CC(CC(C5)C3)C4)[C@@H]1C2	11	7.9	6.15	
CC1(C)[C@H]2CC=C(CCNC(=O)C34CC5CC(CC(C5)C3)C4)[C@@H]1C2	417	750	5.74	pIC50 (Ectromelia virus): 5.80; selectivity ratio at 96 h [6]: 183; selectivity ratio at 96 h [7]: 469; pIC50 (Cowpox virus): 5.39
O=C1Nc2ccccc2/C1=N\NC(=S)NC1C2CC3CC(C2)CC1C3 (centres undefined)				Activity (Vaccinia virus [8]): 42%
